How the values were obtained:
MCF7 [1] = experiment: Effect on Estrogen receptor positive MCF-7 human breast cancer cell proliferation at 1x10E-6M (control = 66.9+/-7.0); type: functional
Procedure, shortened: (§1)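 MCF-7 cells were kept in MEM with 5% charcoal-treated newborn calf serum and phenol red for 2 weeks, then about 2×10^4 cells were plated per well. Compounds in 0.1% DMF were added 2 days later and renewed on day 4; DMF alone served as control. Coulter cell counts were taken on day 5; mean of six dishes ± SD; % T/C.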

MCF7 [2] = experiment: Effect on Estrogen receptor positive MCF-7 human breast cancer cell proliferation at 5x10E-6M (control = 66.9+/-7.0); type: functional; procedure, shortened: as §1
MCF7 [3] = experiment: Effect on [3H]thymidine incorporation into estrogen receptor positive MCF-7 human breast cancer cells at 1*10^-6 M (control = 28.2+/-3.0); type: functional
Procedure, shortened: (§2)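 MCF-7 cells were grown in MEM with charcoal-treated 5% newborn calf serum and phenol red, then treated with compounds in 0.1% DMF (renewed on day 4) alongside DMF controls. They were labeled 3 days later with 1 µCi [³H]thymidine per well for 2 h, and incorporated radioactivity per dish was measured; mean of six dishes ± SD; % T/C.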

MCF7 [4] = experiment: Effect on [3H]thymidine incorporation into estrogen receptor positive MCF-7 human breast cancer cells at 5x10E-6M (control = 28.2+/-3.0); type: functional
Procedure, shortened: (§3)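 MCF-7 cells in improved MEM with glutamine, gentamycin and 5% newborn calf serum, switched to charcoal-treated serum two weeks ahead; phenol red present; 37 °C, 5% CO2. About 2×10^4 cells plated per well; compound in 0.1% DMF added 2 days later, renewed on day 4; labelled 3 days later with 1 μCi [3H]thymidine per well for 2 h; cpm/dish, mean of six dishes ± SD.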

[5] = target: T1, Estrogen receptor (Mus musculus) (UniProt O08537+P19785); experiment: Percent inhibition of estrone stimulated uterotrophic effect in mice at 15 ug; type: functional
Procedure, shortened: (§4)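 Immature mice given test compound per animal sc on three consecutive days together with 0.4 μg estrone/animal/day. Killed 24 h after last injection; uteri fixed in Bouin, dried 100 °C 24 h and weighed. Inhibition = 100 − [(W_S,T − W_V)/(W_S − W_V) × 100] using relative uterus weights; 6-10 animals; Wilcoxon-Mann-Whitney U test.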
Target sequence in this assay (O08537 whole entry, looked up): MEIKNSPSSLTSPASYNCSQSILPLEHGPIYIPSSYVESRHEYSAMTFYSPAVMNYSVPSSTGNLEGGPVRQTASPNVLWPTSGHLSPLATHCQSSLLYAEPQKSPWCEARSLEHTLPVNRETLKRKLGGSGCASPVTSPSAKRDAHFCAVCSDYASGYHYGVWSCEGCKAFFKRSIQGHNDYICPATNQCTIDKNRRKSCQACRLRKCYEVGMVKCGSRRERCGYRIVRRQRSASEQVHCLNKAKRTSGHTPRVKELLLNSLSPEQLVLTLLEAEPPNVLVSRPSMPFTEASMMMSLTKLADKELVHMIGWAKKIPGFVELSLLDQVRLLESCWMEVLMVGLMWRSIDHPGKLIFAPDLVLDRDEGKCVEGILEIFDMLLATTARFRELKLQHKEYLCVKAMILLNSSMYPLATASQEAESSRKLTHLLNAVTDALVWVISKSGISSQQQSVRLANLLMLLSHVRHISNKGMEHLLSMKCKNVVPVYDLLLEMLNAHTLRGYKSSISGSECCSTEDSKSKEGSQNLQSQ
Target sequence in this assay (P19785 whole entry, looked up): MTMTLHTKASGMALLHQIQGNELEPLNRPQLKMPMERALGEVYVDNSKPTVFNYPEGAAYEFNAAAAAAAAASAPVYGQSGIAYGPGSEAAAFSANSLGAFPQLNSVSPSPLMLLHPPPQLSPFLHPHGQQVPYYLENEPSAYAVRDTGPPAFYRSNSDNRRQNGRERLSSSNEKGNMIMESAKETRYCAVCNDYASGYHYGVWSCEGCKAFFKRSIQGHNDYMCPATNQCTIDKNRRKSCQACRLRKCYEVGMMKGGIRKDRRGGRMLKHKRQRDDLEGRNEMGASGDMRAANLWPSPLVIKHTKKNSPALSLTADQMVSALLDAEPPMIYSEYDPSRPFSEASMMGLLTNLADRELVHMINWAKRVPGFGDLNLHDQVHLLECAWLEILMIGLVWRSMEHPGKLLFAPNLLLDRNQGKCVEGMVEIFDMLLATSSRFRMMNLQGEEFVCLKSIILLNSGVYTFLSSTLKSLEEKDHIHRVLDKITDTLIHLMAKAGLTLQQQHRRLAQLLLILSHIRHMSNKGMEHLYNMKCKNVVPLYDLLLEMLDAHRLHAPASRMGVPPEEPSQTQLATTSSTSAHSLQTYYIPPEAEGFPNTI

[6] = target: T1, Estrogen receptor (Mus musculus); experiment: Percent inhibition of estrone stimulated uterotrophic effect in mice at 150 ug; type: functional; procedure, shortened: as §4
Target sequence in this assay (O08537 whole entry, looked up): as the sequence (O08537 whole entry, looked up) above
Target sequence in this assay (P19785 whole entry, looked up): as the sequence (P19785 whole entry, looked up) above

[7] = target: T1, Estrogen receptor (Mus musculus); experiment: Uterotrophic effect in mice as relative uterine weight(mg) at 15 ug (control = 12.3+/-3.7); type: functional, tissue-based
Procedure, shortened: (§5)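 Immature mice dosed sc per animal on three consecutive days; vehicle controls. Killed and weighed 24 h after last injection; uteri fixed in Bouin solution 2 h, washed with alcoholic LiCl, dried at 100 °C for 24 h. Relative uterus weight = uterine dry weight (mg)/body weight (g) × 100; mean of 6-10 animals ± SD.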
Target sequence in this assay (O08537 whole entry, looked up): as the sequence (O08537 whole entry, looked up) above
Target sequence in this assay (P19785 whole entry, looked up): as the sequence (P19785 whole entry, looked up) above

[8] = target: T1, Estrogen receptor (Mus musculus); experiment: Uterotrophic effect in mice as relative uterine weight(mg) at 150 ug (control = 12.3+/-3.7); type: functional, tissue-based; procedure, shortened: as §5
Target sequence in this assay (O08537 whole entry, looked up): as the sequence (O08537 whole entry, looked up) above
Target sequence in this assay (P19785 whole entry, looked up): as the sequence (P19785 whole entry, looked up) above

MCF7 [9] = experiment: Effect on Estrogen receptor positive MCF-7 human breast cancer cell proliferation at 1x10E-6M; type: functional; procedure, shortened: as §1
MCF7 [10] = experiment: Effect on Estrogen receptor positive MCF-7 human breast cancer cell proliferation at 5x10E-6M; type: functional; procedure, shortened: as §1
[11] = target: T1, Estrogen receptor (Mus musculus); experiment: Anti-uterotrophic effect in mice as relative uterine weight(mg) at 15 ug; type: functional
Procedure, shortened: (§6)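 Immature mice received the compound sc per animal on three consecutive days, alone or with 0.4 µg estrone per animal per day. Uteri were taken 24 h after the last injection, Bouin-fixed, dried at 100 °C for 24 h and weighed. Relative uterus weight = dry weight (mg)/body weight (g) × 100; mean of 6-10 animals ± SD; Mann-Whitney U test.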
Target sequence in this assay (O08537 whole entry, looked up): as the sequence (O08537 whole entry, looked up) above
Target sequence in this assay (P19785 whole entry, looked up): as the sequence (P19785 whole entry, looked up) above

[12] = target: T1, Estrogen receptor (Mus musculus); experiment: Anti-uterotrophic effect in mice as relative uterine weight(mg) at 150 ug; type: functional; procedure, shortened: as §6
Target sequence in this assay (O08537 whole entry, looked up): as the sequence (O08537 whole entry, looked up) above
Target sequence in this assay (P19785 whole entry, looked up): as the sequence (P19785 whole entry, looked up) above

MCF7 [13] = experiment: Effect on [3H]thymidine incorporation into estrogen receptor positive MCF-7 human breast cancer cells at 1x10E-6M; type: functional; procedure, shortened: as §2
MCF7 [14] = experiment: Effect on [3H]thymidine incorporation into estrogen receptor positive MCF-7 human breast cancer cells at 5x10E-6M; type: functional; procedure, shortened: as §3
MCF7 [15] = experiment: Effect on [3H]thymidine incorporation into estrogen receptor positive MCF-7 human breast cancer cells at 5x10E-6M (control = 7.7+/-0.8); type: functional; procedure, shortened: as §3
MCF7 [16] = experiment: Effect on Estrogen receptor positive MCF-7 human breast cancer cell proliferation at 1x10E-6M (control = 22.3+/-3.3); type: functional; procedure, shortened: as §1
MCF7 [17] = experiment: Effect on Estrogen receptor positive MCF-7 human breast cancer cell proliferation at 5x10E-6M (control = 22.3+/-3.3); type: functional; procedure, shortened: as §1
MCF7 [18] = experiment: Effect on [3H]thymidine incorporation into estrogen receptor positive MCF-7 human breast cancer cells at 1x10E-6M (control = 7.7+/-0.8); type: functional; procedure, shortened: as §2
[19] = target: T1, Estrogen receptor (Mus musculus); experiment: Uterotrophic effect in mice as relative uterine weight(mg) at 250 ug (control = 12.4+/-3.7); type: functional, tissue-based; procedure, shortened: as §5
Target sequence in this assay (P19785 whole entry, looked up, chain 1 of 2): as the sequence (P19785 whole entry, looked up) above
Target sequence in this assay (O08537 whole entry, looked up, chain 2 of 2): as the sequence (O08537 whole entry, looked up) above

Mus musculus [20] = organism: Mus musculus; experiment: Relative tumor weight in treated compared to control mice bearing hormone-dependent transplanted MXT mammary tumors at 10 mg; type: functional, organism-based
Mus musculus [21] = organism: Mus musculus; experiment: Relative tumor weight in treated compared to control mice bearing hormone-dependent transplanted MXT mammary tumors at 20 mg; type: functional, organism-based
[22] = target: T1, Estrogen receptor (Mus musculus); experiment: Uterotrophic effect in mice as relative uterine weight(mg) at 25 ug (control = 12.4+/-3.7); type: functional, tissue-based; procedure, shortened: as §5
Target sequence in this assay (P19785 whole entry, looked up, chain 1 of 2): as the sequence (P19785 whole entry, looked up) above
Target sequence in this assay (O08537 whole entry, looked up, chain 2 of 2): as the sequence (O08537 whole entry, looked up) above

[23] = target: T1, Estrogen receptor (Mus musculus); experiment: Anti-uterotrophic effect in hormone-dependent transplant MXT bearing mice as relative uterine weight in treated and control mice at 10 mg (control=100+/-30); type: functional
Target sequence in this assay (P19785 whole entry, looked up, chain 1 of 2): as the sequence (P19785 whole entry, looked up) above
Target sequence in this assay (O08537 whole entry, looked up, chain 2 of 2): as the sequence (O08537 whole entry, looked up) above

[24] = target: T1, Estrogen receptor (Mus musculus); experiment: Anti-uterotrophic effect in hormone-dependent transplant MXT bearing mice as relative uterine weight in treated and control mice at 20 mg (control=100+/-30); type: functional
Target sequence in this assay (P19785 whole entry, looked up, chain 1 of 2): as the sequence (P19785 whole entry, looked up) above
Target sequence in this assay (O08537 whole entry, looked up, chain 2 of 2): as the sequence (O08537 whole entry, looked up) above

Mus musculus [25] = organism: Mus musculus; experiment: Anti-tumor activity in hormone-dependent transplant MXT mammary tumor bearing mice at 10 mg (control=534+/-652); type: functional, organism-based
[26] = target: T1, Estrogen receptor (Mus musculus); experiment: Anti-uterotrophic effect in mice as relative uterine weight(mg) at 250 ug; type: functional; procedure, shortened: as §6
Target sequence in this assay (P19785 whole entry, looked up, chain 1 of 2): as the sequence (P19785 whole entry, looked up) above
Target sequence in this assay (O08537 whole entry, looked up, chain 2 of 2): as the sequence (O08537 whole entry, looked up) above

Mus musculus [27] = organism: Mus musculus; experiment: Anti-tumor activity in hormone-dependent transplant MXT mammary tumor bearing mice at 20 mg (control=534+/-652); type: functional, organism-based
MCF7 [28] = experiment: Effect on Estrogen receptor positive MCF-7 human breast cancer cell proliferation at 1x10E-6M (control = 62.3+/-8.8); type: functional; procedure, shortened: as §1
MCF7 [29] = experiment: Effect on Estrogen receptor positive MCF-7 human breast cancer cell proliferation at 5x10E-6M (control = 62.3+/-8.8); type: functional; procedure, shortened: as §1
MCF7 [30] = experiment: Effect on [3H]thymidine incorporation into estrogen receptor positive MCF-7 human breast cancer cells at 1x10E-6M (control = 43.4+/-1.8); type: functional; procedure, shortened: as §2
MCF7 [31] = experiment: Effect on [3H]thymidine incorporation into estrogen receptor positive MCF-7 human breast cancer cells at 5x10E-6M (control = 43.4+/-1.8); type: functional; procedure, shortened: as §3
[32] = target: T1, Estrogen receptor (Mus musculus); experiment: Percent inhibition of estrone stimulated uterotrophic effect in mice at 250 ug; type: functional; procedure, shortened: as §4
Target sequence in this assay (P19785 whole entry, looked up, chain 1 of 2): as the sequence (P19785 whole entry, looked up) above
Target sequence in this assay (O08537 whole entry, looked up, chain 2 of 2): as the sequence (O08537 whole entry, looked up) above

[33] = target: T1, Estrogen receptor (Mus musculus); experiment: Uterotrophic effect in mice as relative uterine weight(mg) at 25 ug (control = 14.6+/-2.7); type: functional, tissue-based; procedure, shortened: as §5
[34] = target: T1, Estrogen receptor (Mus musculus); experiment: Uterotrophic effect in mice as relative uterine weight(mg) at 250 ug (control = 14.6+/-2.7); type: functional, tissue-based; procedure, shortened: as §5
[35] = target: T1, Estrogen receptor (Mus musculus); experiment: Uterotrophic effect in mice as relative uterine weight(mg) at 15 ug (control = 14.6+/-2.7); type: functional, tissue-based; procedure, shortened: as §5
[36] = target: T1, Estrogen receptor (Mus musculus); experiment: Uterotrophic effect in mice as relative uterine weight(mg) at 150 ug (control = 14.6+/-2.7); type: functional, tissue-based; procedure, shortened: as §5

inhibition [5] | inhibition [6] | Relative uterus weight [11] | Relative uterus weight [12] | Relative uterus weight [26] | Compound | T/C (MCF7 [9]) | T/C (MCF7 [10]) | T/C (MCF7 [13]) | T/C (MCF7 [14]) | Cell no/dish (MCF7 [28]) | Cell no/dish (MCF7 [29]) | Activity (MCF7 [30]) | Activity (MCF7 [31]) | other results
9% | 5% | 42.6 mg | 44 mg |  | Cc1c(-c2ccc(O)cc2)n(CCCCCNCc2ccccn2)c2ccc(O)cc12 | 64% | 43% | 76% | 67% |  |  |  |  | Cell no/dish (MCF7 [1]): 430000; Cell no/dish (MCF7 [2]): 287000; Activity (MCF7 [3]): 21600; Activity (MCF7 [4]): 18900; Relative uterus weight [7]: 16.4 mg; Relative uterus weight [8]: 13.3 mg
 |  |  |  | 56.3 mg | [5-hydroxy-3-methyl-2-(4-hydroxyphenyl)-1-[omega-[(2-pyridylmethyl)amino]hexyl]indole]dichloroplatinum (II) complex | 52% | 56% | 18% | 12% |  |  |  |  | Activity (MCF7 [15]): 900; Cell no/dish (MCF7 [16]): 116000; Cell no/dish (MCF7 [17]): 124000; Activity (MCF7 [18]): 1400; Relative uterus weight [19]: 22.5 mg; T/C (Mus musculus [20]): 36%; T/C (Mus musculus [21]): 22%; Relative uterus weight [22]: 20.2 mg; T/C [23]: 92%; T/C [24]: 113%; Tumor weight (Mus musculus [25]): 195 mg; Tumor weight (Mus musculus [27]): 121 mg
 |  |  |  | 51.8 mg | [5-hydroxy-3-methyl-2-(4-hydroxyphenyl)-1-[omega-[(2-pyridylmethyl)amino]butyl]indole]dichloroplatinum (II) complex | 89% | 79% | 88% | 68% | 554000 | 489000 | 38400 | 29500 | inhibition [32]: 5%; Relative uterus weight [33]: 21.5 mg; Relative uterus weight [34]: 14.8 mg
4% | 25% | 52.2 mg | 44 mg |  | Cc1c(-c2ccc(O)cc2)n(CCCCNCc2ccccn2)c2ccc(O)cc12 | 96% | 73% | 87% | 76% | 598000 | 452000 | 37800 | 33100 | Relative uterus weight [35]: 22.1 mg; Relative uterus weight [36]: 15 mg

Source: ChEMBL document CHEMBL1125823, “2-Phenylindole-linked [2-(aminoalkyl)pyridine]dichloroplatinum(II): complexes with a selective action on estrogen receptor positive mammary tumors” (1991)
